Measured values: PMC10843616 (European journal of medicinal chemistry, 2023)
Like-named read-outs stand apart in the source and are kept apart here.

What was measured:
[1] = tested on: T. b. brucei AnTat1.1 trypomastigotes expressing Renilla luciferase; assay: T. b. brucei acute infection mouse efficacy; format: in vivo, BALB/c mice; settings: 5 consecutive days; for parasite growth in vivo, intraperitoneal: 100 mpk IP; for parasite growth in vivo, oral: 100 mpk oral gavage
[2] = target: tCatL (trypanosomal cathepsin-L) (Trypanosoma brucei rhodesiense, UniProt Q95PM0); assay: tCatL inhibition assay; format: biochemical; settings: at 10 μM after 1 hour
In short: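 Recombinant tCatL was expressed in Pichia pastoris and purified. Inhibition was run by a previously published protocol, with E-64 as the positive control.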

[3] = tested on: bloodstream forms of T. brucei brucei (strain 427); assay: T. b. brucei growth inhibition, Alamar blue assay; format: cell-based, Trypanosoma brucei brucei; settings: Hep G2 CC50 / T.b.b EC50
[4] = tested on: Bloodstream forms of T. b. rhodesiense (STIB 900); assay: T. b. rhodesiense growth inhibition, resazurin assay; format: cell-based, Trypanosoma brucei rhodesiense; settings: for SI (CC50/EC50), T.b.r: Hep G2 CC50 / T.b.r EC50
[5] = tested on: Bloodstream forms of T. b. gambiense (130R); assay: T. b. gambiense growth inhibition, resazurin assay; format: cell-based, Trypanosoma brucei gambiense; settings: for SI (CC50/EC50), T.b.g: Hep G2 CC50 / T.b.g EC50
[6] = Single-dose pharmacokinetics in mice; format: in vivo, mice (C57BL/6; settings: male, C57BL/6, mouse, plasma, oral, 5 mg/kg
[7] = tested on: T. b. rhodesiense STIB 900-luc; assay: T. b. rhodesiense acute infection mouse efficacy; format: in vivo, NMRI mice; settings: four days; for animals surviving to 60 days with no detectable parasitemia: oral
In short: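 Female NMRI mice, five per group, were inoculated i.p. with 1 x 10^4 bloodstream-form STIB 900-luc. Oral gavage started day 3 post-infection for four consecutive days, in PBS with 0.5% hydroxyl-methylcellulose and 0.5% Tween 80. Three mice were infected-untreated controls. Parasitemia was tracked by whole-animal bioluminescence imaging after D-luciferin: twice weekly for two weeks after treatment, then weekly to day 60. Cure meant a day-60 signal not above background.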

[8] = tested on: T. b. rhodesiense; settings: 100 mpk once a day; ref as previously reported; cited from earlier work
[9] = 25 mpk; ref as previously reported; cited from earlier work
[10] = Human liver microsome stability; format: in vitro ADME; settings: liver microsomes

CS(=O)(=O)/C=C/CNC(=O)c1ccc([N+](=O)[O-])o1 [Compound 7, (E)-N-[3-(methylsulfonyl)allyl]-5-nitrofuran-2-carboxamide]
parasite growth in vivo, intraperitoneal [1]: ineffective | parasite growth in vivo, oral [1]: reduced parasitemia

CS(=O)(=O)CCCNC(=O)c1cccs1 [Compound 16, N-[3-(methylsulfonyl)propyl]thiophene-2-carboxamide]
Percentage inhibition of tCatL [2]: inactive

CNC(=O)/C=C/CNC(=O)c1ccc([N+](=O)[O-])o1 [Compound 11, (E)-N-[4-(methylamino)-4-oxobut-2-en-1-yl]-5-nitrofuran-2-carboxamide]
SI (CC50/EC50), T.b.b [3]: > 44.38 | SI (CC50/EC50), T.b.r [4]: > 340.91 | SI (CC50/EC50), T.b.g [5]: > 159.57

O=C(N[C@H](/C=C/S(=O)(=O)c1ccccc1)CCc1ccccc1)c1cc(Cl)c([N+](=O)[O-])[nH]1 [Compound 3, (S,E)-4-chloro-5-nitro-N-[5-phenyl-1-(phenylsulfonyl)pent-1-en-3-yl]-1H-pyrrole-2-carboxamide]
SI (CC50/EC50), T.b.b [3]: >5.13

O=C(NC/C=C/S(=O)(=O)c1ccccc1)c1ccc([N+](=O)[O-])s1 [Compound 4, (E)-5-nitro-N-[3-(phenylsulfonyl)allyl]thiophene-2-carboxamide]
SI (CC50/EC50), T.b.b [3]: 3.21 | SI (CC50/EC50), T.b.r [4]: 33.47 | SI (CC50/EC50), T.b.g [5]: 63.81

CNC(=O)CCCNC(=O)c1cccs1 [Compound 18, N-[4-(methylamino)-4-oxobutyl]thiophene-2-carboxamide]
Percentage inhibition of tCatL [2]: inactive

CNC(=O)CCCNC(=O)c1ccc([N+](=O)[O-])s1 [Compound 17, N-[4-(methylamino)-4-oxobutyl]-5-nitrothiophene-2-carboxamide]
Percentage inhibition of tCatL [2]: inactive

CC(C)C[C@H](NC(=O)[C@H]1O[C@@H]1C(=O)O)C(=O)NCCCCN=C(N)N [Compound E64, E-64, reference compound]
Percentage inhibition of tCatL [2]: 100%

O=C(NC/C=C/S(=O)(=O)c1ccccc1)c1ccco1 [Compound 6, (E)-N-[3-(phenylsulfonyl)allyl]furan-2-carboxamide]
SI (CC50/EC50), T.b.b [3]: 34.02

CNC(=O)/C=C/CNC(=O)c1ccc([N+](=O)[O-])s1 [Compound 10, (E)-N-[4-(methylamino)-4-oxobut-2-en-1-yl]-5-nitrothiophene-2-carboxamide]
SI (CC50/EC50), T.b.b [3]: > 138.88 | SI (CC50/EC50), T.b.r [4]: > 535.71 | EC90 ([4]; Trypanosoma brucei, RHODESIENSE|STIB900, read-out: EC90 for T. b. rhodesiense): 210 nM | SI (CC50/EC50), T.b.g [5]: > 576.92 | concentration at 2 h [6]: 720 nM | parasite growth in vivo, intraperitoneal [1]: suppressed parasite growth | parasite growth in vivo, oral [1]: suppressed parasite growth | animals surviving to 60 days ([7]; 100 mpk b.i.d, orally): 3 out of 5 | animals surviving to 60 days with no detectable parasitemia ([7]; 200 mpk once daily): 4 out of 5 | animals surviving to 60 days with no detectable parasitemia ([7]; 200 mpk twice daily): 4 out of 5

CSc1ccc(OCc2ncc([N+](=O)[O-])n2C)cc1 [fexinidazole]
infected mice treated (cured) [8]: 4 out of 4 | half-life [9]: 48 min

Nc1nc(N)nc(Nc2ccc([As]3SCC(CO)S3)cc2)n1 (stereo not shown) [Melarsoprol, reference compound]
EC50 ([5]; Trypanosoma brucei, GAMBIENSE, 68 h, read-out: T.b.g EC50, 130R, 68 h incubation): 7 ± 3 nM

O=C(N[C@H](/C=C/S(=O)(=O)c1ccccc1)CCc1ccccc1)c1ccc([N+](=O)[O-])o1 [Compound 1]
half-life [10]: 10.8 min
